Experimental data published in ChEMBL document CHEMBL4765230, “Discovery of Orally Efficacious Phosphoinositide 3-Kinase δ Inhibitors with Improved Metabolic Stability” (J Med Chem, 2016).

Assays:
[1] = Chemical stability assessed as time taken for hydrolytic degradation at pH 2; assay type: physicochemical; conditions: buffer
Procedure, shortened: (§1)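 Compound diluted from acetonitrile or DMSO stock to 100 μg/mL final in 50 mM phosphate buffer, pH 2 (or pH 7), ionic strength 0.15 M NaCl, 40 °C in autosampler. Timed injections analysed by reverse-phase UPLC-UV (220 nm); pseudo-first-order kobs from ln c vs time; t50 and t90 calculated.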

[2] = Chemical stability of the compound at pH 2 phosphate buffer assessed as time required for 50% hydrolytic degradation at 100 ug/ml and 40 degreeC by UPLC-UV analysis; assay type: physicochemical; conditions: dose 100 µg/ml, read-out: Time (converted); procedure, shortened: as §1
[3] = target: PI3K p110 beta/p85 alpha (Homo sapiens, UniProt P42338); test: Inhibition of recombinant human full-length N-terminal His-tagged PI3K p110beta/p85alpha using […] as substrate measured after 30 mins by TR-FRET assay; assay type: protein-complex assay
[4] = Chemical stability of the compound at pH 2 phosphate buffer assessed as time required for 90% hydrolytic degradation at 100 ug/ml and 40 degreeC by UPLC-UV analysis; assay type: physicochemical; conditions: in the assay text read “10% hydrolytic degradation” for “90% hydrolytic degradation”, dose 100 µg/ml; procedure, shortened: as §1
[5] = target: Phosphatidylinositol 4,5-bisphosphate 3-kinase catalytic subunit gamma isoform (Homo sapiens, UniProt P48736); test: Inhibition of human full length PI3K p110gamma using […] as substrate measured after 30 mins by TR-FRET assay
[6] = target: PI3-kinase p110-alpha/p85-alpha (Homo sapiens, UniProt P42336); test: Inhibition of human full length PI3K p110alpha/p85alpha using […] as substrate measured after 30 mins by TR-FRET assay; assay type: protein-complex assay
[7] = Drug degradation at low pH; assay type: physicochemical; procedure, shortened: as §1
[8] = Selectivity index, ratio of IC50 for inhibition of human full length PI3K p110gamma to IC50 for inhibition of human full length PI3K p110delta/p85alpha
[9] = Half life of the compound; assay type: physicochemical
[10] = Selectivity index, ratio of IC50 for inhibition of human full length PI3K p110alpha/p85alpha to IC50 for inhibition of human full length PI3K p110delta/p85alpha
[11] = Selectivity index, ratio of IC50 for inhibition of recombinant human full-length N-terminal His-tagged PI3K p110beta/p85alpha to IC50 for inhibition of human full length PI3K p110delta/p85alpha
[12] = Chemical stability of the compound under aqueous acidic condition; assay type: physicochemical; conditions: buffer; procedure, shortened: as §1
[13] = target: T1, Phosphatidylinositol 4,5-bisphosphate 3-kinase catalytic subunit delta isoform (Homo sapiens, UniProt O00329); test: Inhibition of PI3Kdelta in human whole blood assessed as reduction in anti-FCepsilonR1 mAb-stimulated basophil activation preincubated for 60 mins followed by anti-FCepsilonR1 mAb stimulation and measured after 25 mins by flow cytometry analysis; assay type: tissue-based
T1 sequence (O00329 whole entry): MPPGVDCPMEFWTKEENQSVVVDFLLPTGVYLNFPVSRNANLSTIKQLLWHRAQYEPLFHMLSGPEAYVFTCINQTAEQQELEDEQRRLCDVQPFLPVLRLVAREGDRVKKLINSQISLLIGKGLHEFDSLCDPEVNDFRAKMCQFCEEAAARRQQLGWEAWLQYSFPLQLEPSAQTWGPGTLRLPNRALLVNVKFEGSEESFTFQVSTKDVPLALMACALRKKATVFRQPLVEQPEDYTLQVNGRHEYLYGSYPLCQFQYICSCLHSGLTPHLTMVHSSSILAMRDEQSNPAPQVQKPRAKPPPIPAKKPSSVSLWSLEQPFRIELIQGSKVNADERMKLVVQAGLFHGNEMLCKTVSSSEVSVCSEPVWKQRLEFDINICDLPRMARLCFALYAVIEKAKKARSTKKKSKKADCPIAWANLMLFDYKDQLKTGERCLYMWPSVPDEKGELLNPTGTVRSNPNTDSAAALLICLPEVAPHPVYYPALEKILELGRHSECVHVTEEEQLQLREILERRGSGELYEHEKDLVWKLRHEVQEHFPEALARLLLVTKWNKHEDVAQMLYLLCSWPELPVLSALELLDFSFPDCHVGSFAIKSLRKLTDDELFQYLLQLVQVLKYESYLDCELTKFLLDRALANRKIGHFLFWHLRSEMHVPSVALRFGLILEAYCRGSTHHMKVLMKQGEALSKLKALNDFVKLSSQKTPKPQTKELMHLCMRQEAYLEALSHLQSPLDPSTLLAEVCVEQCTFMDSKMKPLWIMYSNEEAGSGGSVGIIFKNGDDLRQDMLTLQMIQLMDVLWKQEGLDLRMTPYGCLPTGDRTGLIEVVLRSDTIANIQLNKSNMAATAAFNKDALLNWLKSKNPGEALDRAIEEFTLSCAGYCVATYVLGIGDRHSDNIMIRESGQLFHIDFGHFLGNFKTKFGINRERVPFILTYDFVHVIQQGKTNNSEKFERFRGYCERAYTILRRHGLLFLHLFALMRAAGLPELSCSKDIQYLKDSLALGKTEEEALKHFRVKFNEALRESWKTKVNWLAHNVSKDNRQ

[14] = Volume of distribution at steady state in rat at 1 mg/kg, iv; assay type: ADME, organism-based; conditions: in vivo, read-out: Vdss
Procedure, shortened: (§2)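 Rats and dog received 1 mg/kg intravenously, formulated in 12% w/v Captisol in water. Volume of distribution was taken at steady state from the iv plasma profile. Three animals per dosing route.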

[15] = Volume of distribution at steady state in dog at 1 mg/kg, iv; assay type: ADME, organism-based, Canis lupus familiaris; conditions: in vivo, read-out: Vdss; procedure, shortened: as §2
[16] = Clearance in dog at 1 mg/kg, iv; assay type: ADME, organism-based, Canis lupus familiaris; conditions: in vivo
[17] = Drug degradation assessed as acid-mediated compound hydrolysis at 40 degreeC measured at 3 hrs; assay type: physicochemical; conditions: read-out: Drug degradation; procedure, shortened: as §1
[18] = Clearance in rat at 1 mg/kg, iv; assay type: ADME, organism-based; conditions: in vivo
[19] = Oral bioavailability in rat at 5 mg/kg; assay type: ADME, organism-based; conditions: in vivo
[20] = target: PI3-kinase p110-delta/p85-alpha (Homo sapiens, UniProt O00329); test: Inhibition of human full length PI3K p110delta/p85alpha using […] as substrate measured after 30 mins by TR-FRET assay; assay type: protein-complex assay
[21] = Thermal stability of compound assessed as half life at 40 degreeC measured over 72 hrs by HPLC analysis; assay type: physicochemical
[22] = Clearance in cynomolgus monkey at 1 mg/kg, iv; assay type: ADME, organism-based, Macaca fascicularis; conditions: in vivo
[23] = Half life in dog at 1 mg/kg, iv; assay type: ADME, organism-based, Canis lupus familiaris; conditions: in vivo
[24] = Half life in rat at 1 mg/kg, iv; assay type: ADME, organism-based; conditions: in vivo
[25] = Volume of distribution at steady state in cynomolgus monkey at 1 mg/kg, iv; assay type: ADME, organism-based, Macaca fascicularis; conditions: in vivo, read-out: Vdss
[26] = Half life in cynomolgus monkey at 1 mg/kg, iv; assay type: ADME, organism-based, Macaca fascicularis; conditions: in vivo

Phosphatidylinositol 4,5-bisphosphate 3-kinase catalytic subunit gamma isoform, sequence (P48736 whole entry, canonical isoform): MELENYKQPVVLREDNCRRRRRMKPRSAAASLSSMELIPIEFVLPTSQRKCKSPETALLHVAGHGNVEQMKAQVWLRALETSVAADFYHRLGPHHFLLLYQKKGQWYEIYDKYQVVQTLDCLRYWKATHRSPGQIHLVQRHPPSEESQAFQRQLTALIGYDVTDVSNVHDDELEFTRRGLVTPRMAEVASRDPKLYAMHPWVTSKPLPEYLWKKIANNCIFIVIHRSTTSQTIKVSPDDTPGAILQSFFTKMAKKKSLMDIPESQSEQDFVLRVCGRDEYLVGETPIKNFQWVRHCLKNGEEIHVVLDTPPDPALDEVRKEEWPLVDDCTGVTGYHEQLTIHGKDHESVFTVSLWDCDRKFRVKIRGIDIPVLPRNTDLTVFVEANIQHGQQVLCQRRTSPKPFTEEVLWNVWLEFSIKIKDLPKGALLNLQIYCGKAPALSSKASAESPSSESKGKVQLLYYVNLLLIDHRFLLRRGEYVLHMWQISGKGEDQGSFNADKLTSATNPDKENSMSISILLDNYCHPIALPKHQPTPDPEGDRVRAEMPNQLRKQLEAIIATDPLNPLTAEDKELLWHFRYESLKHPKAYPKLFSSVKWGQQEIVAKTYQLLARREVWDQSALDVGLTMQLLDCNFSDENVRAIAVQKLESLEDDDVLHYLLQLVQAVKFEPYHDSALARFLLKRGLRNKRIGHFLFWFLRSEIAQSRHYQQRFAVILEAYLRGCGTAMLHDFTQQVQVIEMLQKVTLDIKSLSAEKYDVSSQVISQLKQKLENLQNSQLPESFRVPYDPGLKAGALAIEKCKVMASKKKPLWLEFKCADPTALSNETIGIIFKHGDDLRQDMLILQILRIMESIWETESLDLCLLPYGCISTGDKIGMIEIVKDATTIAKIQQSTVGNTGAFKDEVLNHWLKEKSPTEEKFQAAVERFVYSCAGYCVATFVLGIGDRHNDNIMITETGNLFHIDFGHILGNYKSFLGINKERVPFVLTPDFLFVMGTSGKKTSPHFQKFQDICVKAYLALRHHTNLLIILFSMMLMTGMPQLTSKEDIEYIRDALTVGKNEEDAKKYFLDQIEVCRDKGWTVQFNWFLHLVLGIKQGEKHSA
PI3-kinase p110-delta/p85-alpha, sequence (P27986 whole entry, one chain of several): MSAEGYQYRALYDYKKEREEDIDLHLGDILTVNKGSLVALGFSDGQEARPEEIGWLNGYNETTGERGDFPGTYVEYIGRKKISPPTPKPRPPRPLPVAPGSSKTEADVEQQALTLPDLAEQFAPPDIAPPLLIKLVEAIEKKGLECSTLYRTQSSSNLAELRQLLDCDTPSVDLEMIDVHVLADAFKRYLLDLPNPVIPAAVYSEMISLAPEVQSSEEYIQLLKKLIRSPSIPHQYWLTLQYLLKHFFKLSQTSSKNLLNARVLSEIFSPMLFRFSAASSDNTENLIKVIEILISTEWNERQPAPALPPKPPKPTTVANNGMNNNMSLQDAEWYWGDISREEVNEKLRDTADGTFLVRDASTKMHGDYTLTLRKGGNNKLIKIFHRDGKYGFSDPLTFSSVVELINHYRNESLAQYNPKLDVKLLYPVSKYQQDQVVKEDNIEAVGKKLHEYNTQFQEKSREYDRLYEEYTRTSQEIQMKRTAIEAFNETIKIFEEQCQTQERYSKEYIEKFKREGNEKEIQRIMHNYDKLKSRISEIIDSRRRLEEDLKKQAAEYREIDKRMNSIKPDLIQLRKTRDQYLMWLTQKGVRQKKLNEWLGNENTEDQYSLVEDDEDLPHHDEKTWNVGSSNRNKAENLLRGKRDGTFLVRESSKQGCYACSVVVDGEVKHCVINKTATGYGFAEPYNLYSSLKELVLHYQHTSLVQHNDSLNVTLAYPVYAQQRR
PI3K p110 beta/p85 alpha, sequence (P27986 whole entry): as the sequence (P27986 whole entry, one chain of several) above
PI3K p110 beta/p85 alpha, sequence (P42338 whole entry): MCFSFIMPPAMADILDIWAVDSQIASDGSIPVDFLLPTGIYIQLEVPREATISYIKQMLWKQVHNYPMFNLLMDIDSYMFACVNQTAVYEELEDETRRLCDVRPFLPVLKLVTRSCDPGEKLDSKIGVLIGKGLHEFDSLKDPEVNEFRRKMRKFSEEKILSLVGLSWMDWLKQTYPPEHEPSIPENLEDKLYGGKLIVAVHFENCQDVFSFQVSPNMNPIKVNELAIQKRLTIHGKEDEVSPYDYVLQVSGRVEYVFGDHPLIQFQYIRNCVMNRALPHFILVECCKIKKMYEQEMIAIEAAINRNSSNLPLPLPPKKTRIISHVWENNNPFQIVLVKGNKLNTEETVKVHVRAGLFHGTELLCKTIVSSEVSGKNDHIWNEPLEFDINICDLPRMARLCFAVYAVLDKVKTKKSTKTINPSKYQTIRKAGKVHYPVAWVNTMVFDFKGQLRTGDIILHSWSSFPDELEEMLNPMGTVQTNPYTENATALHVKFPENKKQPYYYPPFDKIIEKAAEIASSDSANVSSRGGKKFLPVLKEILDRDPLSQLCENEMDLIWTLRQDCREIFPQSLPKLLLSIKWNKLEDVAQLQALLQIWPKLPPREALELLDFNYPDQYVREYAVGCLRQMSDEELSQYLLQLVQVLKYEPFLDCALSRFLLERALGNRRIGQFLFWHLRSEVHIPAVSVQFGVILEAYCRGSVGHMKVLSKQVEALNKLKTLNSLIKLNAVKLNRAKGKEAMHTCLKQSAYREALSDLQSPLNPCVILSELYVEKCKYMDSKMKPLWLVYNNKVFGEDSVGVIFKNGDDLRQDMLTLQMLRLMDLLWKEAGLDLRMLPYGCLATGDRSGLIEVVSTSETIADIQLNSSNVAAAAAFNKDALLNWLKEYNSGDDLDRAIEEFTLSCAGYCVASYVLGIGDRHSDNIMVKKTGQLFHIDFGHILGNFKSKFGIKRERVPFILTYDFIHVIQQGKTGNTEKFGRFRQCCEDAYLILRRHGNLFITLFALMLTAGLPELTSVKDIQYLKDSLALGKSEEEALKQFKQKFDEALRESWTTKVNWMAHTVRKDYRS
PI3-kinase p110-alpha/p85-alpha, sequence (P27986 whole entry): as the sequence (P27986 whole entry, one chain of several) above
PI3-kinase p110-alpha/p85-alpha, sequence (P42336 whole entry): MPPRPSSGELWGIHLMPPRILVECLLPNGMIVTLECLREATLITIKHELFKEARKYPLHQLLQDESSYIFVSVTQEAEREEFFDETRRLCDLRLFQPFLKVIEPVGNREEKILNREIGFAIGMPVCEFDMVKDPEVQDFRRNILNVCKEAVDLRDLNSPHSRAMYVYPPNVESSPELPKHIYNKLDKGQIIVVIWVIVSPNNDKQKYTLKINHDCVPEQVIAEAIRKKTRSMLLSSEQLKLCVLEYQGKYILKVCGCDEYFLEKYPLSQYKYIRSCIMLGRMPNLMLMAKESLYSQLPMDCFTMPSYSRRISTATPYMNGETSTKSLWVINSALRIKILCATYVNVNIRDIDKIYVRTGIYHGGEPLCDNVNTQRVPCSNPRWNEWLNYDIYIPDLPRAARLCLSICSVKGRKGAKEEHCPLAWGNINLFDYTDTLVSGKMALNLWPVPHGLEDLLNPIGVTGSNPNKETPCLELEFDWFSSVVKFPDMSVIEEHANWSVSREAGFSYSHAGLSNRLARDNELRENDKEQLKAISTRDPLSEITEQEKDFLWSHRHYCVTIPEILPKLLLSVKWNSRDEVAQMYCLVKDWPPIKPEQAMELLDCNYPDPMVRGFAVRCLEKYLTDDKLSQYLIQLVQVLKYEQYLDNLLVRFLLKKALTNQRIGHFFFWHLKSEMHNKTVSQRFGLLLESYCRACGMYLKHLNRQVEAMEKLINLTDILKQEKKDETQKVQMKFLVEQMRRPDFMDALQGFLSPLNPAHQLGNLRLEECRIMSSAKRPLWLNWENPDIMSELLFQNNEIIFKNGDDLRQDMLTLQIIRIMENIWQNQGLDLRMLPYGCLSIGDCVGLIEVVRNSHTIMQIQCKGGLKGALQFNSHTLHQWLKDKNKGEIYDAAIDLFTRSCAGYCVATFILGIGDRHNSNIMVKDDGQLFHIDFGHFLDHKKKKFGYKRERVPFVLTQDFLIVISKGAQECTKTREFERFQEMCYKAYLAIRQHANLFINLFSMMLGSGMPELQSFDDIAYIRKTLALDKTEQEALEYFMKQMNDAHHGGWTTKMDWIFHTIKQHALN

Compound	half-life at 100 ug/ml [2]	IC50 [3]	Time [4]	IC50 [5]	IC50 [6]	EC50 [13]	IC50 [20]	further results
Cc1ccncc1-n1c([C@H](C)Nc2nc(N)nc(N)c2C#N)nc2cccc(Cl)c2c1=O (stereo in doubt; 25)	23 h	21 nM	3.5 h	70 nM	880 nM			Time [1]: > 3 h
C[C@H](Nc1nc(N)nc(N)c1C#N)c1nc2c(F)ccc(Cl)c2c(=O)n1-c1cccnc1	19 h	46 nM	2.8 h	51 nM	770 nM	0.5 nM		Vd [14]: 3.2 L/kg; Vd [15]: 0.51 L/kg; clearance [16]: 3.5 mL/min/kg; degraded at 3 h [17]: 10%; clearance [18]: 26.7 mL/min/kg; bioavailability [19]: 24%
Cc1c(F)cncc1-n1c([C@H](C)Nc2nc(N)nc(N)c2C#N)nc2cccc(Cl)c2c1=O (stereo in doubt; 27)	30 h	120 nM	4.6 h	25 nM	1200 nM		0.3 nM	Time [1]: > 3 h; half-life [21]: 1750 h
Cc1ncccc1-n1c([C@H](C)Nc2nc(N)nc(N)c2C#N)nc2cccc(Cl)c2c1=O (stereo in doubt; 23)	20 h	350 nM	3.1 h	160 nM	1600 nM		1.3 nM	Time [1]: > 3 h
COc1cncc(-n2c([C@H](C)Nc3nc(N)nc(N)c3C#N)nc3cccc(Cl)c3c2=O)c1		3000 nM		830 nM	10000 nM	3 nM		
C[C@H](Nc1nc(N)nc(N)c1C#N)c1nc2cccc(Cl)c2c(=O)n1-c1cncc(F)c1	3.6 h	740 nM	0.5 h	150 nM	4300 nM	1.2 nM	1.7 nM	Ratio IC50 [11]: 430; Drug degradation [7]: Active
CC[C@H](Nc1nc(N)nc(N)c1C#N)c1nc2c(F)ccc(Cl)c2c(=O)n1-c1cccnc1	19 h	310 nM	2.8 h	520 nM	1500 nM	2 nM	2 nM	Vd [14]: 0.54 L/kg; Vd [15]: 0.3 L/kg; clearance [16]: 2.17 mL/min/kg; clearance [18]: 5 mL/min/kg; bioavailability [19]: 37%
C[C@H](Nc1nc(N)nc(N)c1C#N)c1nc2cccc(Cl)c2c(=O)n1-c1cncc(C#N)c1		3100 nM		700 nM	8700 nM	4 nM	13 nM	
C[C@H](Nc1nc(N)nc(N)c1C#N)c1nc2c(F)ccc(F)c2c(=O)n1-c1cccnc1		770 nM		940 nM	4020 nM	11 nM		
Cc1ncccc1-n1c([C@H](C)Nc2nc(N)nc(N)c2C#N)nc2cccc(Cl)c2c1=O (stereo in doubt; 24)		440 nM		650 nM	6800 nM			
C[C@H](Nc1nc(N)nc(N)c1C#N)c1nc2cccc(F)c2c(=O)n1-c1cc(F)cc(F)c1	34 h							Ratio IC50 [8]: 180; half-life [9]: 34 h; Ratio IC50 [10]: 1900; Ratio IC50 [11]: 650; Stabilty [12]: Stable
C[C@H](Nc1nc(N)nc(N)c1C#N)c1nc2c(F)ccc(Cl)c2c(=O)n1-c1cncc(F)c1	20 h	440 nM	2.9 h	120 nM	3100 nM	0.5 nM		Vd [14]: 1.4 L/kg; Vd [15]: 0.96 L/kg; clearance [16]: 5.17 mL/min/kg; clearance [18]: 17.7 mL/min/kg; bioavailability [19]: 46%
C[C@H](Nc1nc(N)nc(N)c1C#N)c1nc2cccc(Cl)c2c(=O)n1-c1cncc(C(F)(F)F)c1		4800 nM		1300 nM	10000 nM	21 nM	17 nM	

Further lines, with some results ahead:

half-life at 100 ug/ml [2]	IC50 [3]	Time [4]	IC50 [5]	IC50 [6]	EC50 [13]	IC50 [20]	Compound	further results
4.3 h		0.65 h					CC[C@H](Nc1nc(N)nc(N)c1C#N)c1nc2cccc(Cl)c2c(=O)n1-c1cccnc1	Drug degradation [7]: Active
	370 nM		1300 nM	9700 nM			Cc1ccncc1-n1c([C@H](C)Nc2nc(N)nc(N)c2C#N)nc2cccc(Cl)c2c1=O (stereo in doubt; 26)	
3.6 h		0.5 h					N#Cc1c(N)nc(N)nc1N[C@H](c1nc2cccc(Cl)c2c(=O)n1-c1cccnc1)C1CC1	Drug degradation [7]: Active
358 h	9.4 nM			240 nM	0.3 nM		C[C@H](Nc1nc(N)nc(N)c1C#N)c1nc2cccc(Cl)c2c(=O)n1-c1ccccc1	Ratio IC50 [8]: 60; half-life [9]: 358 h; Ratio IC50 [10]: 2200; Ratio IC50 [11]: 80; Stabilty [12]: Stable
	390 nM		1100 nM	3100 nM	5 nM		C[C@H](Nc1nc(N)nc(N)c1C#N)c1nc2c(Cl)cccc2c(=O)n1-c1cccnc1	
2.7 h	100 nM	0.2 h	72 nM	1030 nM	0.9 nM		C[C@H](Nc1nc(N)nc(N)c1C#N)c1nc2cccc(Cl)c2c(=O)n1-c1cccnc1	Vd [14]: 1.9 L/kg; Vd [15]: 0.9 L/kg; clearance [22]: 1.67 mL/min/kg; clearance [16]: 3.33 mL/min/kg; Ratio IC50 [8]: 120; half-life [23]: 5.6 h; Ratio IC50 [10]: 1700; Ratio IC50 [11]: 160; half-life [24]: 2.5 h; Vd [25]: 0.5 L/kg; half-life [26]: 4.9 h; clearance [18]: 25 mL/min/kg; bioavailability [19]: 42%
	2600 nM		2300 nM	10000 nM	7 nM		C[C@H](Nc1nc(N)nc(N)c1C#N)c1nc2cccc(Cl)c2c(=O)n1-c1cncc(C2CC2)c1	
	1750 nM		6900 nM	10000 nM		40 nM	Cc1c(F)cncc1-n1c([C@H](C)Nc2nc(N)nc(N)c2C#N)nc2cccc(Cl)c2c1=O (stereo in doubt; 28)	
15 h	76 nM	2.3 h	330 nM	1300 nM	0.9 nM		C[C@H](Nc1nc(N)nc(N)c1C#N)c1nc2c(Cl)ccc(Cl)c2c(=O)n1-c1cccnc1	
	1200 nM		1200 nM	8300 nM	4 nM		C[C@H](Nc1nc(N)nc(N)c1C#N)c1nc2cccc(Cl)c2c(=O)n1-c1cncc(Cl)c1	
